According to ChEMBL document CHEMBL1135992, “Quantitative structure-activity relationship analysis of functionalized amino acid anticonvulsant agents using k nearest neighbor and simulated annealing PLS methods” (2002):

Assays:
Type in all cases: functional
[1] = tested on: Mus musculus; assay: In vivo anticonvulsant activity in male albino mice using the maximal electroshock (MES) test after intraperitoneal administration; value ranges from 76.8-120; conditions: ip
How it was run: (§1)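 Mice (18–25 g) received the test agent intraperitoneally as a suspension in 0.5% (w/v) methylcellulose in water. A 60-cycle alternating current at 50 mA was applied for 0.2 s, and protection meant abolition of the hindlimb tonic extensor component. The ED50 was determined at the time of peak effect in groups of at least eight mice. At least two doses fell between 100% and 0% protection, and the 95% confidence interval was calculated by Finney's method.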

[2] = tested on: Mus musculus; assay: Anticonvulsant activity in mice following i.p. treatment and Maximal Electroshock Seizure (MES) test.
How it was run: (§2)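 Mice (18–25 g) received the compound ip as a suspension in 0.5% (w/v) methylcellulose in water. A 60-cycle alternating current of 50 mA was applied for 0.2 s. Protection was defined as abolition of the hindlimb tonic extensor component. […] ED50 and 95% confidence interval were calculated by Finney's methods.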

[3] = tested on: Mus musculus; assay: In vivo anticonvulsant activity in male albino mice using the maximal electroshock (MES) test after intraperitoneal administration; value ranges from 26.7-37.8; conditions: ip
[4] = tested on: Mus musculus; assay: In vivo anticonvulsant activity in male albino mice using the maximal electroshock (MES) test after intraperitoneal administration; value ranges from 457.7-715; conditions: ip
[5] = tested on: Mus musculus; assay: In vivo anticonvulsant activity in male albino mice using the maximal electroshock seizure(MES) test upon intraperitoneal administration, expressed as logarithm of effective dose; how it was run: as §1
[6] = tested on: Mus musculus; assay: In vivo anticonvulsant activity in male albino mice using the maximal electroshock seizure(MES) test upon intraperitoneal administration (exp-1); conditions: ip; how it was run: as §1
[7] = tested on: Mus musculus; assay: In vivo anticonvulsant activity in male albino mice using the maximal electroshock seizure(MES) test upon intraperitoneal administration (exp-2); conditions: ip; how it was run: as §1
[8] = tested on: Mus musculus; assay: In vivo anticonvulsant activity in male albino mice using the maximal electroshock seizure(MES) test upon intraperitoneal administration, expressed as logarithm of effective dose; value ranges from 2.63 to 3.12; how it was run: as §1
[9] = tested on: Mus musculus; assay: In vivo anticonvulsant activity in male albino mice using the maximal electroshock seizure(MES) test upon intraperitoneal administration; value ranges from 51.9 to 68; conditions: ip
[10] = tested on: Mus musculus; assay: In vivo anticonvulsant activity in male albino mice using the maximal electroshock seizure(MES) test upon intraperitoneal administration (exp 2); conditions: ip; how it was run: as §2
[11] = tested on: Mus musculus; assay: In vivo anticonvulsant activity in male albino mice using the maximal electroshock seizure(MES) test upon intraperitoneal administration, expressed as logarithm of effective dose; value ranges from 2.63 to 3.11
[12] = tested on: Mus musculus; assay: In vivo anticonvulsant activity in male albino mice using the maximal electroshock seizure(MES) test upon intraperitoneal administration (exp 1); conditions: ip; how it was run: as §2
[13] = tested on: Mus musculus; assay: In vivo anticonvulsant activity in male albino mice using the maximal electroshock seizure(MES) test upon intraperitoneal administration; value ranges from 62.5 to 91; conditions: ip
[14] = tested on: Mus musculus; assay: In vivo anticonvulsant activity in male albino mice using the maximal electroshock seizure(MES) test upon intraperitoneal administration; value ranges from 74.3 to 99.1; conditions: ip; how it was run: as §2
[15] = tested on: Mus musculus; assay: In vivo anticonvulsant activity in male albino mice using the maximal electroshock (MES) test after intraperitoneal administration; value ranges from 34.9-54.3; conditions: ip; how it was run: as §1
[16] = tested on: Mus musculus; assay: In vivo anticonvulsant activity in male albino mice using the maximal electroshock seizure(MES) test upon intraperitoneal administration; value ranges from 44.4 to 59.9; conditions: ip
[17] = tested on: Mus musculus; assay: In vivo anticonvulsant activity in male albino mice using the maximal electroshock seizure(MES) test upon intraperitoneal administration; value ranges from 15 to 19; conditions: ip
[18] = tested on: Mus musculus; assay: In vivo anticonvulsant activity in male albino mice using the maximal electroshock (MES) test after intraperitoneal administration (exp 2); conditions: ip; how it was run: as §2
[19] = tested on: Mus musculus; assay: In vivo anticonvulsant activity in male albino mice using the maximal electroshock (MES) test after intraperitoneal administration (exp 1); conditions: ip; how it was run: as §2
[20] = tested on: Mus musculus; assay: In vivo anticonvulsant activity in male albino mice using the maximal electroshock seizure(MES) test upon intraperitoneal administration, expressed as logarithm of effective dose; value ranges from 2.08 to 2.60
[21] = tested on: Mus musculus; assay: In vivo anticonvulsant activity in male albino mice using the maximal electroshock (MES) test after intraperitoneal administration; conditions: ip; how it was run: as §1

SMILES: CC(=O)NC(Nc1cccc(N)c1)C(=O)NCc1ccccc1 (stereo not given)
- ED50 [1]: 98.6 mg/kg
- Log ED50 [2]: 2.5 uM kg-1

SMILES: CC(=O)NC(NNC(=O)OCc1ccccc1)C(=O)NCc1ccccc1 (stereo not given)
- Log ED50 [2]: 2.18 uM kg-1

SMILES: CC(=O)NC(C(=O)NCc1ccccc1)n1cccn1 (stereo not given)
- Log ED50 [2]: 1.78 uM kg-1

SMILES: CC(=O)NC(C(=O)NCc1ccccc1)n1cccc1 (stereo not given)
- Log ED50 [2]: 2.47 uM kg-1

SMILES: CC(=O)NC(C(=O)NCc1ccccc1)N1CC=CO1 (stereo not given)
- ED50 [3]: 31.4 mg/kg
- Log ED50 [2]: 2.05 uM kg-1

SMILES: CC(=O)NC(C(=N)NOC(C)=O)C(=O)NCc1ccccc1 (stereo not given)
- ED50 [4]: 140 mg/kg
- Log ED50 [2]: 2.66 uM kg-1

SMILES: CC(=O)NC(C(=O)NCc1ccccc1)c1ccc(C)[nH]1 (stereo not given)
- Log ED50 [5]: 2.12 uM kg-1

SMILES: CCC(NC(C)=O)C(=O)NCc1ccccc1 (stereo not given)
- ED50 [6]: > 100 mg/kg
- ED50 [7]: < 300 mg/kg
- Log ED50 [8]: 3.12 uM kg-1

SMILES: CC(=O)NC(C(=O)NCc1ccccc1F)c1ccco1 (stereo not given)
- Log ED50 [5]: 2.14 uM kg-1

SMILES: CC(=O)NC(C(=O)NCc1ccccc1)N(C)C (stereo not given)
- Log ED50 [2]: 2.26 uM kg-1

SMILES: CC(=O)NC(=O)NCc1ccccc1
- ED50 [9]: 60.1 mg/kg
- Log ED50 [5]: 2.5 uM kg-1

SMILES: CCOC(NC(C)=O)C(=O)NCc1ccccc1 (stereo not given)
- Log ED50 [2]: 2.39 uM kg-1

SMILES: CC(=O)NC(C(=O)NCc1ccccc1)c1ccccc1 (stereo not given)
- Log ED50 [5]: 2.06 uM kg-1

SMILES: CC(=O)NC(C)C(=O)N(C)Cc1ccccc1 (stereo not given)
- ED50 [10]: < 300 mg/kg
- Log ED50 [11]: 3.11 uM kg-1
- ED50 [12]: > 100 mg/kg

SMILES: CC(=O)NC(C)C(=O)NCc1cccc(F)c1 (stereo not given)
- ED50 [13]: 77.3 mg/kg
- Log ED50 [5]: 2.51 uM kg-1

SMILES: CC(=O)NC(C(=O)NCc1ccccc1)c1ccc[nH]1 (stereo not given)
- Log ED50 [5]: 1.77 uM kg-1

SMILES: CC(=O)NC(N)C(=O)NCc1ccccc1 (stereo not given)
- Log ED50 [2]: 2.47 uM kg-1

SMILES: C=CCC(NC(C)=O)C(=O)NCc1ccccc1 (stereo not given)
- Log ED50 [5]: 2.16 uM kg-1

SMILES: CCN(C(C)=O)C(C)C(=O)NCc1ccccc1 (stereo not given)
- ED50 [14]: 85 mg/kg
- Log ED50 [5]: 2.53 uM kg-1

SMILES: CC(=O)NC(C(=O)NCc1ccccc1)N(N)c1ccccc1 (stereo not given)
- ED50 [15]: 42.8 mg/kg
- Log ED50 [2]: 2.14 uM kg-1

SMILES: CC(=O)NC(C(=O)NCc1ccccc1)C1CCCO1 (stereo not given)
- ED50 [16]: 51.7 mg/kg
- Log ED50 [5]: 2.27 uM kg-1

SMILES: CONC(NC(C)=O)C(=O)NCc1ccccc1 (stereo not given)
- Log ED50 [2]: 1.39 uM kg-1

SMILES: CCOCC(NC(C)=O)C(=O)NCc1ccccc1 (stereo not given)
- ED50 [17]: 17 mg/kg
- Log ED50 [5]: 1.81 uM kg-1

SMILES: CCCC(N)C(=O)NCc1ccccc1 (stereo not given)
- ED50 [18]: < 100 mg/kg
- ED50 [19]: > 30 mg/kg
- Log ED50 [2]: 2.69 uM kg-1

SMILES: CCC(C(=O)NCc1ccccc1)N(C)C(C)=O (stereo not given)
- Log ED50 [20]: 2.6 uM kg-1
- ED50 [10]: < 100 mg/kg
- ED50 [12]: > 30 mg/kg

SMILES: CC(=O)NC(C)C(=O)NCc1ccccc1 (racemic)
- Log ED50 [5]: 2.54 uM kg-1

SMILES: CC(=O)NC(C(=O)NCc1cccc(F)c1)c1ccco1 (stereo not given)
- Log ED50 [5]: 1.66 uM kg-1

SMILES: CC(=O)NC(Nc1ccc(N)cc1)C(=O)NCc1ccccc1 (stereo not given)
- ED50 [21]: 176 mg/kg
- Log ED50 [2]: 2.75 uM kg-1

SMILES: CC(N)C(=O)NCc1ccccc1 (stereo not given)
- ED50 [18]: < 300 mg/kg
- ED50 [19]: > 100 mg/kg
- Log ED50 [2]: 3.23 uM kg-1

SMILES: CC(=O)NC(C(=O)NCc1ccc(F)cc1)c1ccco1 (stereo not given)
- Log ED50 [5]: 1.64 uM kg-1
